DENV2 CPE = inhibitors of DENV2 cytopathic effect; DENV2-infected cells, cytopathic effect rescue, plate reader; CPE inhibition, % at 9.99 µM; actives 1.7% (n = 350,000); AID 651640; in the data active = CPE inhibition above about 20%, passing the limit was not always enough; inconclusive = no clear call, values can overlap the other calls; tested in BHK-21 cells;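 also: 0% = median of neutral control wells and 100% = median of positive control wells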
Cneo AK release = causes C. neoformans cell lysis; adenylate kinase release luminescence, 4 h; normalised: neutral wells 0, clomiphene wells 100; lysis activity, % at 15 µM; actives 0.2% (n = 360,000); AID 651654;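 active = mean lysis activity across replicates of at least 80%, whatever share of replicates individually reach that level; inactive = mean lysis activity below 80%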
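Schedule: static 4 h at 37 °C with compound, 1 h detection; system: C. neoformans cells; benchmarks: Clomiphene as positive control; buffer or medium: fresh YPD medium; measure: luminescence rise reflecting yeast cell lysis; measured by: luminescent adenylate kinase detection reagent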
rRNA inh HTS = selective bacterial rRNA inhibition in E. coli; E. coli WT GFP vs humanized-ribosome RFP mutants, fluorescence, 24 h; stronger effect = lower value; DMSO median 0, no signal -100; GFP signal change (wild-type ribosome), % (test concentration not listed); actives 1.6% (n = 350,000); AID 720706;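 active = significant combined selectivity score with lowered wild-type GFP, culture density cut under 30%, mutant RFP and density less affected; inactive = any of these conditions unmet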
PfHsp90 yeast 2 = growth inhibition of yeast expressing Plasmodium Hsp90; S. cerevisiae expressing PfHsp90, BacTiter-Glo ATP, 48 h; yeast lacking PDR1 and PDR3 efflux regulators; inhibition, % at 9.4 µM; actives 0.32% (n = 310,000);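 active = every replicate shows inhibition above about 80%, whatever the replicate mean, limit read from the data; inconclusive = mean inhibition reaches the set limit but some replicate falls short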;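 also: 0% = DMSO neutral controls and 100% = 20 µM radicicol positive controls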
MLL AF4-AF9 inh = MLL-AF4/AF9 protein interaction inhibition. inhibition, % at 10 µM. actives 0.47% (n = 350,000). AlphaScreen, biotin-AF4 peptide binding to FLAG-AF9;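 active = every replicate reaching a set inhibition limit, whatever the replicate mean, cut at about 25% in these data; inconclusive = mean inhibition reaches that limit but some replicates miss it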;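 also: 0% = plate neutral control median and 100% = total signal loss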
Target sequence (P42568 whole entry, looked up): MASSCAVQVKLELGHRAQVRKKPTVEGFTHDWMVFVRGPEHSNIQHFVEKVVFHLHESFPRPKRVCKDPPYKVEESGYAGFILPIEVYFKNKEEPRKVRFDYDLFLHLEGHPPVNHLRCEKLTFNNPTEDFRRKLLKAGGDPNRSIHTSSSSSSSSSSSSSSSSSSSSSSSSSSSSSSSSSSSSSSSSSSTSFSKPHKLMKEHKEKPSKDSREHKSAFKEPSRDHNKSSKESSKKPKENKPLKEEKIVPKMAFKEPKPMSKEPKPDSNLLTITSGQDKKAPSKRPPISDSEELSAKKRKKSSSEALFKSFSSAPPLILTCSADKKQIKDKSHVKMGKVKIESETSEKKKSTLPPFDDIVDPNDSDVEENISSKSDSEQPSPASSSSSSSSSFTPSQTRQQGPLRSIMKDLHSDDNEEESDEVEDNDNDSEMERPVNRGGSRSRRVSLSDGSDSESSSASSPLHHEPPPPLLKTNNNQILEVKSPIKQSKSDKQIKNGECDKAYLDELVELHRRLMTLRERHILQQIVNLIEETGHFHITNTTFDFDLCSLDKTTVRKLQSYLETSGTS
S100A4 inh HTS = blocks human S100A4 binding to myosin IIA peptide; S100A4/TAMRA-MyoIIA peptide fluorescence polarization; AID 652163; P26447; inhibition, % at 10.7 µM; actives 0.14% (n = 360,000);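 active = mean inhibition of at least 70% across replicates, with every replicate also reaching that level; inconclusive = mean inhibition reaches 70% but some replicates fall short; inactive = mean inhibition below 70%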
Target sequence (P26447 whole entry, looked up): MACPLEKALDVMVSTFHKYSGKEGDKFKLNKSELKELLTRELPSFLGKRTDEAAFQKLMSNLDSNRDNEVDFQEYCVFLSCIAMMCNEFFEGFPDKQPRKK
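Test system: S100A4 monomer protein; Medium: HEPES pH 7.2 with CaCl2, KCl, NaCl, DTT, Triton; Probe or stimulus: TAMRA-labelled myosin IIA heavy-chain peptide probe, 5 nM; Doses: one dose per compound; Times: polarization read 5 min after assay mix addition, stable 5–60 min; Benchmarks: neutral control DMSO, positive control TFP.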
An asterisk follows results filed as active; u = inconclusive; x = not tested or not shown; ! = not confirmed by another sample. Sampled rows, rich in hits. Any-hit rate of the full collection: about 3.2%.

SMILES	DENV2 CPE	Cneo AK release	rRNA inh HTS	PfHsp90 yeast 2	MLL AF4-AF9 inh	S100A4 inh HTS
O=C(NCC[C@H]1CC[C@H](NC(=O)C2CCC2)[C@@H](CO)O1)Nc1ccc(Cl)cc1	-1.5	-2.8	-62.1	x	17.9	3.0
C[C@H](CO)N1C[C@H](C)[C@@H](CN(C)C(=O)C2CC2)Oc2cc(C3=CCCCC3)ccc2S1(=O)=O	-1.0	-1.2	-2.4	x	-2.5	1.1
Cc1ccc(S(=O)(=O)N(C)C[C@@H]2OCCCC[C@@H](C)Oc3ccc(NS(C)(=O)=O)cc3C(=O)N([C@@H](C)CO)C[C@@H]2C)cc1	-4.5	9.2	0.3	x	-0.1	88.3*
Cc1cccc(S(=O)(=O)N2C[C@H]3[C@@H](c4ccccc42)[C@@H](CO)N3Cc2cccnc2)c1	27.3*	-1.7	-5.2	x	0.8	-1.4
O=S(=O)(NC1CCCCCC1)c1ccc(Br)s1	x	-0.8	x	87.5*	x	x
C[C@@H]1CN([C@H](C)CO)C(=O)c2cc(NS(=O)(=O)c3ccc(F)cc3)ccc2O[C@@H](C)CCCCO[C@@H]1CN(C)C(=O)NC1CCCCC1	14.3	1.8	-1.5	x	-3.7	120.0*
CCCNC(=O)N[C@@H]1CC[C@H](CCn2cc(C3CC3)nn2)O[C@@H]1CO	-2.5	-0.5	-1.7	x	-0.1	-4.4
COc1ccc(S(=O)(=O)N(C)C[C@@H]2OCCCC[C@H](C)Oc3ccc(NS(C)(=O)=O)cc3C(=O)N([C@@H](C)CO)C[C@H]2C)cc1	1.0	-2.6	-4.8	x	-1.2	-29.0
Cc1noc(C)c1NC(=O)Nc1ccc2c(c1)C(=O)N([C@@H](C)CO)C[C@@H](C)[C@@H](CN(C)C(=O)Nc1ccc(C(F)(F)F)cc1)O2	32.2*	-0.2	-60.3	x	2.2	-3.6
COc1ccc(CC(=O)O/N=C(\N)c2ccncc2)cc1	8.3	x	-5.9	-32.7	2.1	3.8
CCC(=O)N1[C@@H]2CN(C(=O)Nc3cccc(Cl)c3)c3ccccc3[C@@H]2[C@@H]1CO	5.9	-8.2	-54.5	x	1.6	4.0
C[C@H]1CN([C@@H](C)CO)C(=O)c2cccc(NC(=O)Nc3ccc(F)cc3)c2O[C@@H]1CN(C)Cc1ccc(C(=O)Nc2ccccc2N)cc1	-3.8	x	-2.5	x	-17.5	-12.5
C[C@@H]1CN([C@@H](C)CO)C(=O)c2cc(-c3cncnc3)cnc2O[C@@H]1CN(C)C(=O)Nc1ccc2c(c1)OCO2	-3.4	0.1	-1.4	x	-0.2	-15.7
Cc1ccc(-c2nn(-c3ccccc3Cl)cc2C(=O)NCC2CCCO2)cc1 (stereo not drawn)	30.2*	x	-9.4	17.6	-8.6	8.3
C[C@@H]1CN([C@H](C)CO)C(=O)c2cc(-c3cccc(F)c3)cnc2O[C@@H]1CN(C)Cc1cccc(F)c1	x	x	-1.6	x	x	x
Cc1ccccc1/C=N/Nc1nc2ccccc2[nH]1	7.1	x	-52.0	-5.3	4.7	10.3
Nc1n[nH]c(C2CC2)c1N=Nc1ccc(Cl)c(Cl)c1	4.2	-1.1	-52.0*	x	-16.1	-2.8
CC(C)C(=O)N1CCN(c2ccccc2NC(=O)COc2ccccc2)CC1	-5.5	3.9	-27.4*	-5.8	-2.0	1.6
Cc1ccc(S(=O)(=O)NCC[C@H]2CC[C@@H](NC(=O)c3cccc(F)c3)[C@@H](CO)O2)cc1	u	24.5	3.4	x	1.0	-1.7
O=C(NCCCCNC(=O)C(F)(F)F)C(F)(F)F	3.4	x	21.5	-13.9	25.5*	2.7
Cc1ccc2c(c1)OC(=O)CC2c1ccccc1 (stereo not drawn)	x	2.0	x	15.0	-3.8	14.9
CC1CCN(C(=O)c2[nH]cnc2C(=O)N[C@@H](C)C(=O)OCc2ccccc2)CC1	-17.2	0.7	1.0	4.1	-2.4	138.0*
CCC(=O)Nc1ccc2c(c1)C(=O)N(C)[C@@H]1CC[C@H](CC(=O)O)O[C@H]1CO2	24.0*	-1.8	2.7	x	-0.1	0.5
O=C(c1ccccc1F)N1CC[C@@H]2[C@H](CO)Nc3ccc(C#Cc4ccccc4F)cc3[C@@H]21	61.6*	-8.0	-3.2	x	-5.0	-13.4
Cc1ccc(NC(=O)CNC(=O)c2ccc(OC(F)F)cc2)cc1S(=O)(=O)N1CCCCCC1	8.9	1.1	-23.0*	22.4	0.3	-6.2
SMILES	DENV2 CPE	Cneo AK release	rRNA inh HTS	PfHsp90 yeast 2	MLL AF4-AF9 inh	S100A4 inh HTS
CCCC#Cc1ccc2c(c1)O[C@H](CN(C)Cc1cncnc1)[C@@H](C)CN([C@@H](C)CO)S2(=O)=O	2.0	0.7	-34.6	x	13.3	2.4
CC(=O)Nc1ccc(C=NNc2nnc(NN=Cc3ccc(NC(C)=O)cc3)c3ccccc23)cc1	-4.8	x	-16.3*	-5.1	0.1	72.0*
CN1C(=O)c2cc(NS(C)(=O)=O)ccc2OC[C@@H]2O[C@H](CC(=O)O)CC[C@H]21	-7.3	-2.6	3.3	x	-1.4	-1.3
CO[C@H]1CN(C)C(=O)c2cc(NS(=O)(=O)c3ccccc3C)ccc2OC[C@@H](C)NC[C@H]1C	16.9	4.0	2.1	x	-1.9	2.0
CCC/C(C#CCCN1C(=O)c2ccccc2C1=O)=C1/c2ccccc2C(=O)N1c1ccccc1	78.7*	-0.3	-4.1	21.1	1.7	-1.1
COc1ccc(-c2nc(NCCCN(C)C)c3ccccc3n2)cc1	30.1*	0.3	1.8	4.0	-12.2	-4.8

Screens: PubChem BioAssay, Broad Institute
